{"source": "paper PMC2754219", "about": "(Obesity (Silver Spring, Md.), 2009)", "key": {"[1]": {"test_system": "obese or overweight subjects", "format": "in vivo, human"}, "[2]": {"test_system": "obese or overweight subjects", "test": "Clinical study: fasting lipoprotein and glycemic control parameters", "format": "in vivo, human", "conditions": "enrollment to week 16, evaluable population, mean ± s.e., SEM", "procedure,_shortened": "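Fasting glucose, insulin, lipids and HOMA-IR were taken as change from enrollment to week 16 after the 4-week amylin analogue lead-in with a 40% caloric-deficit diet. This was followed by randomized s.c. b.i.d. leptin analogue, amylin analogue, or both, and advice to keep a 20% caloric deficit. Evaluable subjects had completed week 16; values are mean ± s.e.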"}, "[3]": {"format": "in vivo, human", "conditions": "week 16; metreleptin 5 mg b.i.d. s.c.", "procedure,_shortened": "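Predose plasma leptin was measured at week 16 and expressed relative to enrollment concentration. Subjects received a leptin analogue at 5mg b.i.d. s.c., alone or with an amylin analogue at 360 μg b.i.d., each injected separately 15 min before morning and evening meals. Analysis covered the evaluable population; values are mean ± s.e.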"}, "[4]": {"test_system": "nonleptin-deficient obesity", "conditions": "doses up to twofold those used in this study; and data on file, Amylin Pharmaceuticals, Inc.; cited from earlier work"}, "[5]": {"test_system": "obese or overweight subjects", "test": "Clinical study: treatment-emergent adverse events, tolerability and withdrawals"}, "[6]": {"conditions": "evaluable population, LS mean ± s.e., SEM"}, "[7]": {"conditions": "ITT population, lead-in and postrandomization periods"}}}
{"substance": "Metreleptin: recombinant methyl-human leptin (metreleptin)", "values": [{"measurement": "Overall rate of weight change", "setting": "[1]; day 1 to week 20, evaluable population, LS mean ± s.e., SEM", "result": "−0.16 ± 0.06", "unit": "kg/week"}, {"measurement": "Rate of weight change, Day 1 to week 12", "setting": "[1]; [6]", "result": "−0.23 ± 0.06", "unit": "kg/week"}, {"measurement": "Rate of weight change, Week 12 to week 20", "setting": "[1]; [6]", "result": "−0.02 ± 0.08", "unit": "kg/week"}, {"measurement": "Weight loss, percent of initial body weight over 24 weeks", "setting": "[1]; evaluable, rounded figures of the discussion", "result": "~ 8%"}, {"measurement": "Change in HOMA-IR", "setting": "[2]", "result": "−0.10 ± 0.29"}, {"measurement": "Change in insulin", "setting": "[2]; fasting serum", "result": "−0.6 ± 1.1", "unit": "μIU/ml"}, {"measurement": "Change in HDL", "setting": "[2]; fasting", "result": "1.7 ± 1.5", "unit": "mg/dL"}, {"measurement": "Change in LDL", "setting": "[2]; fasting", "result": "1.1 ± 5.1", "unit": "mg/dL"}, {"measurement": "Change in blood glucose", "setting": "[2]; fasting", "result": "0.7 ± 1.7", "unit": "mg/dL"}, {"measurement": "Change in total cholesterol", "setting": "[2]; fasting", "result": "2.7 ± 5.8", "unit": "mg/dL"}, {"measurement": "Change in triglycerides", "setting": "[2]; fasting", "result": "5.7 ± 13.5", "unit": "mg/dL"}, {"measurement": "Increase of predose leptin concentrations over enrollment concentrations", "setting": "[3]", "result": "13- to 16 fold"}, {"measurement": "Weight loss in previous monotherapy trials", "setting": "[4]", "result": "failed to show significant weight loss"}, {"measurement": "Back pain", "setting": "[5]; [7]", "result": "0 (0.0) n (%)"}, {"measurement": "Constipation", "setting": "[5]; [7]", "result": "1 (3.7) n (%)"}, {"measurement": "Diarrhea", "setting": "[5]; [7]", "result": "0 (0.0) n (%)"}, {"measurement": "Headache", "setting": "[5]; [7]", "result": "2 (7.4) n (%)"}, {"measurement": "Hypersensitivity", "setting": "[5]; [7]", "result": "2 (7.4) n (%)"}, {"measurement": "Influenza", "setting": "[5]; [7]", "result": "1 (3.7) n (%)"}, {"measurement": "Injection site adverse events", "setting": "[5]; [7]", "result": "18 (66.7) n (%)"}, {"measurement": "Nasopharyngitis", "setting": "[5]; [7]", "result": "2 (7.4) n (%)"}, {"measurement": "Nausea", "setting": "[5]; [7]", "result": "7 (25.9) n (%)"}, {"measurement": "Streptococcal pharyngitis", "setting": "[5]; [7]", "result": "0 (0.0) n (%)"}, {"measurement": "Vomiting", "setting": "[5]; [7]", "result": "2 (7.4) n (%)"}, {"measurement": "Withdrew during randomized treatment, reason: Adverse event", "setting": "[5]; through week 20, randomized/ITT population", "result": "3 (11) n (%)"}]}
